KCNQ1 inh = human KCNQ1 channel inhibition; P51787; CHO-K1 KCNQ1, FluxOR thallium flux fluorescence; hits give high values; B-score at 10 µM; 310,000 compounds, 1.3% hits;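 active = compounds whose thallium flux B-score, printed positive for inhibition, exceeds three library SD while starting fluorescence stays within three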;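 note: channel opened by potassium depolarization with thallium stimulus after 20 min compound exposure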
Target sequence (P51787 whole entry, looked up): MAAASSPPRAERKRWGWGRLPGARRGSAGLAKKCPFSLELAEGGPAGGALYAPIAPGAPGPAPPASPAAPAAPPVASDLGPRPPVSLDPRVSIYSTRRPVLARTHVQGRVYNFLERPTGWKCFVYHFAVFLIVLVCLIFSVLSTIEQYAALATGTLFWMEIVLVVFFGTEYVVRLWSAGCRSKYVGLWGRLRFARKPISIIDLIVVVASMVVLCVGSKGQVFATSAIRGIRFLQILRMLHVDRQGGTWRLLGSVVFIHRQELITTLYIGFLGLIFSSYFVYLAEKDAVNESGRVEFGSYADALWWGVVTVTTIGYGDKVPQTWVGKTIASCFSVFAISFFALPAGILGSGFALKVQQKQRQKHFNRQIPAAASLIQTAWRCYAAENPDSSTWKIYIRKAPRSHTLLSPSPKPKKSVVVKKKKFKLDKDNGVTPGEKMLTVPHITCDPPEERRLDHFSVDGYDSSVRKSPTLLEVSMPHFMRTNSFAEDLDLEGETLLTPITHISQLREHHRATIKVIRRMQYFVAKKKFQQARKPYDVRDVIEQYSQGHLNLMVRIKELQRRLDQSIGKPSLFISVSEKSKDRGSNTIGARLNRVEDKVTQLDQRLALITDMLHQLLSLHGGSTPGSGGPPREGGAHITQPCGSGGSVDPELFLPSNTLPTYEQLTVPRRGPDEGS
hERG protect = shields human hERG channel from block by proarrhythmic agents | Q12809 | CHO-hERG, FluxOR thallium flux, dofetilide IC70 present | activation (rescue from dofetilide block), less the hit threshold, % at 10 µM | 310,000 compounds, 0.51% hits | AID 1511;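 active = activation above the mean of controls blocked by dofetilide plus 5 SD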;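 note: thallium influx through hERG after potassium depolarization seen as dye fluorescence rise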
KCNK9 inh = human KCNK9 channel inhibition; HEK293 KCNK9, FluxOR thallium flux fluorescence; hits give low values; B-score at 10 µM; 310,000 compounds, 1.2% hits; AID 488922;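 active = ratio B-score over 3 SD below the library mean, with starting fluorescence within 5 SD of its mean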;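 note: negative B-score means less thallium flux so channel inhibition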
KCC2 mod = modulators of human KCC2 chloride dependent transport | Q9H2X9 | KCC2 cells, thallium flux FluoZin-2 fluorescence | B-score of Tl+ flux slope (higher = more flux/activation; lower = inhibition) at 10 µM | 190,000 compounds, 2.2% hits;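 active = thallium flux slope and its plate-corrected score both differing from the plate sample mean at a set confidence after two filtering rounds, in either direction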;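 note: slope of fluorescence scaled to starting intensity during 10 to 20 s after thallium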
KCNQ1 pot = potentiates or activates the human KCNQ1 potassium channel | P51787 | CHO-K1 KCNQ1, thallium flux FluxOR fluorescence; hits give high values | B-score at 10 µM | 310,000 compounds, 0.35% hits;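 active = fluorescence ratio B-score, a plate-corrected score, at least three library SD, with initial intensity B-score within 5 SD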
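Medium – assay buffer, equal DMSO in all wells · Material – CHO-K1 cell line with stable KCNQ1 potassium channel expression · Signal – kinetic FluxOR thallium fluorescence, 10-s 1-Hz baseline, 110-s post-stimulus read · Compound – single concentration per compound, DMSO matched to controls · Schedule – 37 °C overnight plating, 90-min dark dye load, 20-min compound pretreatment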
KCNK3 inh = human KCNK3 channel inhibition, primary screen. CHO-KCNK3 thallium flux, FluxOR fluorescence; hits give low values. B-score at 10 µM. 340,000 compounds, 0.84% hits;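 active = B-score under library mean minus 4 SD, starting fluorescence ratio at most library mean plus 5 SD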;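 note: more negative B-score means stronger inhibition of thallium flux through KCNK3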
* hit, by the source's call; i = inactive; nt = not tested or not shown; ! = a repeat was not active. This is a sample that favours compounds with a hit; in the whole collection about 4.1% have one here.

SMILES	KCNQ1 inh	hERG protect	KCNK9 inh	KCC2 mod	KCNQ1 pot	KCNK3 inh
CC(Sc1ccsc1[N+](=O)[O-])C(=O)NCc1ccco1 (stereo not given)	i	-1	-7.7*	0.18	i	i
COc1ccc2c3n(nc2c1)CCN=C3c1cc(Cl)c(N)c(Cl)c1	nt	nt	nt	nt	nt	i
Clc1ccc2oc(SCc3cccnc3)nc2c1	i	-5	i	nt	i	i
c1coc(CNc2ncnc3sc4c(c23)CCCCC4)c1	i	-21	i	-0.77	i	i
CC(C)c1ccc2c(c1)CCC1C(C)(CN)CCCC21C (stereo not given)	9*	-12	i	0.025	i	i
CC1CC(=O)NC(=O)N1Cc1ccccc1 (stereo not given)	nt	nt	nt	nt	nt	i
COc1ccc(N2CCN(CC(=O)Nc3ccccc3C(=O)NCc3ccccc3)CC2)cc1	nt	nt	nt	nt	nt	i
Cc1ccc2nc(/C(C#N)=C\c3ccc(N4CCOCC4)o3)[nH]c2c1	6*	-8	i	i	i	i
O=C(c1ccc(Cl)c(S(=O)(=O)N2CCc3ccccc32)c1)N1CCN(c2ccccc2O)CC1	nt	nt	nt	nt	nt	i
CCC(=O)NC(=S)Nc1cccc(-c2nc3ncccc3o2)c1	i	-7	i	-1.5	i	i
O=C1N=C2N(CCN3CCCCC3)c3ccccc3N2/C1=C\c1ccc([N+](=O)[O-])s1	nt	nt	nt	nt	nt	i
C[C@H]1CN([C@@H](C)CO)C(=O)c2cccc(NC(=O)c3nc4ccccc4s3)c2O[C@H]1CN(C)C(=O)Nc1ccc(F)cc1	nt	nt	nt	nt	nt	i
O=C(OCC(=O)c1cccs1)c1ccccc1	i	-12	i	-0.074	i	i
CCc1ccc(-c2nc(CN3CCC(C(=O)N4CCN(c5ccccc5)CC4)CC3)c(C)o2)cc1	i	-30	i	2*	i	i
O=C(NNC(=O)c1cccnc1SCc1cccc([N+](=O)[O-])c1)c1ccccn1	i	-2	i	6.9*	i	i
CN(CC(=O)Nc1ccc(F)cc1)C(=O)COC(=O)CCN1C(=O)C2CC=CCC2C1=O (stereo not given)	i	-7	i	nt	i	i
Cc1ccc(C2=CC(C)(c3ccc(C)cc3)Nc3nc(C(F)(F)F)nn32)cc1 (stereo not given)	i	-4	-8*	-0.037	i	i
O=C(COC(=O)c1cc(Cl)ccc1[N+](=O)[O-])NCc1ccc(Cl)cc1Cl	i	-10	-7.3*	-2.8	i	i
COc1ccc2oc(C(=O)Nc3nccs3)c(C)c2c1	i	-12	-7.9*	nt	i	i
O=C(Nc1nc(-c2cccs2)cs1)c1cccc(S(=O)(=O)N2CCCCC2)c1	i	-10	-6.6*	-0.044	i	i
COc1cc(C(C)=O)ccc1OCC(=O)Nc1ccccc1N1CCCCC1	i	-5	i	nt	i	i
CCN(Cc1ccncc1)Cc1cn(C)nc1-c1ccc(Oc2ccccc2)cc1	6*	-14	i	-1.8	i	i
Cc1cc(S(=O)(=O)Nc2ccc(C(=O)N3CCN(C(=O)c4ccco4)CC3)cc2)ccc1F	i	7.5*	i	-0.43	i	i
COc1cc(/C=N/Nc2ccccc2C(F)(F)F)ccc1O	i	-12	-6.9*	nt	i	i
COc1ccc(-n2c(-c3ccc(Br)cc3)c[n+]3c2CCc2ccccc2-3)cc1	10*	-25	i	-0.19	i	i
SMILES	KCNQ1 inh	hERG protect	KCNK9 inh	KCC2 mod	KCNQ1 pot	KCNK3 inh
CCc1c(C)c(C#N)c2nc3ccccc3n2c1NCc1ccco1	i	-17	i	-3.8*	i	i
O=C(Cc1ccccc1)NC(=S)Nc1cccc(C(F)(F)F)c1	i	-5	i	6*	i	i
O=C(NC(=S)N(CCc1ccccc1)CCc1ccccc1)c1ccco1	i	37*	i	44*	47*	i
Cc1ccc(-c2noc(CCC(=O)N3CCN(c4cc(C)ccc4C)CC3)n2)cc1	nt	nt	nt	nt	nt	i
CC1(C)N=C(N)NC(Nc2ccc(Br)cc2)=N1	i	-6	i	0.36	i	i
CNc1ccc(C(=O)c2ccccc2C(=O)O)cc1[N+](=O)[O-]	i	-9	i	nt	i	i
CCCOc1ccc(C(=O)CCNC(Cc2c[nH]c3ccccc23)C(=O)O)cc1 (stereo not given)	i	-4	i	nt	i	i
COc1ccc(N(C(=O)c2snc(C(N)=O)c2N)C(C(=O)NC2CCCCC2)c2ccc(C)o2)c(OC)c1 (stereo not given)	6*	-9	i	nt	i	i
COc1cc(NC(=NS(=O)(=O)c2ccccc2)c2ccccc2)ncn1	nt	nt	nt	nt	nt	i
CCCCc1nc2sc3c(SCCN(C)C)ncnc3c2c2c1CCC2	i	-6	i	1.9	21*	i
CCCN1CC=C2C(C#N)=C(N)C(C#N)(C#N)C(c3cccc(OC)c3OC)C2C1 (stereo not given)	8*	-18	i	i	i	i
CC(C)(C)c1nc(SCC(=O)NCc2cccs2)c2ccccc2n1	i	-20	i	-0.67	i	i
Cc1cccn2c(CNCCc3ccco3)c(C(=O)N3CCOCC3)nc12	i	-10	i	nt	i	i
CCCCCn1c(=N)n(CC(O)COc2ccccc2OC)c2ccccc21 (stereo not given)	7*!	-26	i	0.41	i	i
COc1ccc(C(=O)Nc2cccc(C(=O)Nc3cc(C)ccn3)c2)cc1	nt	nt	nt	nt	nt	i
Cc1ccc(NC(=O)c2ccccc2OCC(=O)Nc2ccccc2F)cc1S(=O)(=O)N(C)C	nt	nt	nt	nt	nt	-9.6*
O=C(CCS(=O)(=O)c1ccc(Br)cc1)NCc1ccc(F)cc1	i	-9	i	nt	i	i
O=C1NC(=S)S/C1=C\c1ccc2ccccc2c1	i	36*	i	nt	49*	i
O=C(CCN1CCCCO1)N1CCCC(Nc2cccc(F)c2)C1 (stereo not given)	i	-10	i	nt	i	i
Cc1ccc(S(=O)(=O)Cc2ccc(C(=O)N3CCN(c4cccc(C)c4C)CC3)o2)cc1	i	-15	-8.1*	nt	i	i
Cc1ccc(O)c(NC(=S)NC(=O)Cc2ccc(Cl)cc2)c1	i	-7	i	nt	50*	i
CCCCCCCCNS(=O)(=O)CCNCc1ccco1	nt	nt	nt	nt	nt	i
COc1ccc(CN(Cc2cccn2C)S(=O)(=O)c2ccc(C)cc2)cc1	i	-8	i	-0.064	i	i
COc1ccc(C(C(=O)NC(C)(C)C)N(C(=O)CCC(=O)Nc2cc(C)on2)c2cccc(F)c2)cc1 (stereo not given)	i	7.1*	i	nt	24*	i
